From ChEMBL document CHEMBL3132844, “Acyl protein thioesterase inhibitors as probes of dynamic S-palmitoylation” (Medchemcomm, 2014) come the findings set out here.

The target in test [1] is T1, Acyl-protein thioesterase 1 (Homo sapiens, UniProt O75608). The test can be described thus: Inhibition of APT1 (unknown origin) by FluPol-ABPP assay. The procedure, abridged: (§1)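 Fluorescence polarization competitive ABPP (FluoPol-ABPP) in high-throughput format. Recombinant human APT enzyme was preincubated with candidate inhibitor at 10 µM. FP-TAMRA was then added for a short, time-dependent reaction under non-equilibrium conditions. Read-out was the polarization signal of probe labeling of the active site.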
T1 sequence (O75608 whole entry): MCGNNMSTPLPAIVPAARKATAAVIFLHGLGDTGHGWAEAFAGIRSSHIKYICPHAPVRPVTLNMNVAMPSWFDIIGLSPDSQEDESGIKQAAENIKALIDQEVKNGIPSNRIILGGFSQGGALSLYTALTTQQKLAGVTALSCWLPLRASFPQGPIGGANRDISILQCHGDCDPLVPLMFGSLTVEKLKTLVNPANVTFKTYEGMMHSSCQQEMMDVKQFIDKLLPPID

Test [2] addresses T2, Acyl-protein thioesterase 2 (Homo sapiens, UniProt O95372). As to the kind of experiment: Inhibition of APT2 (unknown origin) by FluPol-ABPP assay. The essentials:
as §1

The target of test [3] is T3, sn-1-specific diacylglycerol lipase ABHD11 (Homo sapiens, UniProt Q8NFV4).
T3 sequence (Q8NFV4 whole entry): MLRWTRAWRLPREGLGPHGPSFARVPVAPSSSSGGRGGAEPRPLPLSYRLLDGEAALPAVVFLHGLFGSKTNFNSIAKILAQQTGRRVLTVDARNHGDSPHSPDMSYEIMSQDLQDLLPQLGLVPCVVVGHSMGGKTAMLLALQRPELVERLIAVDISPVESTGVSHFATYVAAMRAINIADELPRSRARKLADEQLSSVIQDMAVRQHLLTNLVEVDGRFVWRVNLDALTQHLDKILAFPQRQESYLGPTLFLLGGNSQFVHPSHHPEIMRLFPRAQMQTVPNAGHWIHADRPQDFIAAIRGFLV
As to the kind of experiment: Inhibition of ABHD11 (unknown origin). The procedure, abridged:
(§2)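 Potency and selectivity were measured by gel-based competitive ABPP. The enzyme source was preincubated with inhibitor, then labeled with a fluorophosphonate activity-based probe. Residual active-site labeling was visualized in-gel.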

The target in test [4] is T1, Acyl-protein thioesterase 1. As to the kind of experiment: Inhibition of human APT1. The essentials:
as §2

The target in test [5] is T2, Acyl-protein thioesterase 2. The test can be described thus: Inhibition of human APT2. The procedure, abridged: as §2
Test [6] has the same target. The test can be described thus: Inhibition of APT2 (unknown origin).
Test [7] has the same target. As to the kind of experiment: Inhibition of APT2 (unknown origin) by enzyme kinetic assay.
A short description of test [8]: Inhibition of Toxoplasma gondii ASH1. The procedure, abridged:
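The Toxoplasma gondii APT homologue TgASH1 was assayed by competitive ABPP. The inhibitor was preincubated, followed by activity-based probe labeling. Loss of probe labeling of TgASH1 was scored across inhibitor concentrations.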

Test [9] concerns the target T1, Acyl-protein thioesterase 1. The test can be described thus: Inhibition of APT1 (unknown origin).

T2 sequence (O95372 whole entry): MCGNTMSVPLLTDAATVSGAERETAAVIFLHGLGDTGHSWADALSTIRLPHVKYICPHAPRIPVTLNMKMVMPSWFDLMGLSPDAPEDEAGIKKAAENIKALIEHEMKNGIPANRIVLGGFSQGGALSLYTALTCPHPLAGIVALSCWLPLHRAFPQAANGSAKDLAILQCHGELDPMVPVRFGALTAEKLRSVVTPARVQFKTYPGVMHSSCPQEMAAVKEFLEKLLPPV

Turning to `COc1ccc(N2CCN(C(=O)c3cc4c(s3)-c3ccccc3S(=O)(=O)C4)CC2)cc1`, the Ki is greater than 10000 nM in test [1] and 230 nM in test [2].
With `CCC1CCCCN1C(=O)n1ncc(C(O)(c2ccccc2)c2ccccc2)n1` (stereo not drawn), the IC50 is less than 30 nM in [3], greater than 10000 nM in test [4] and greater than 10000 nM in test [5].
For the compound `CC(C)(C)C1CCN(C(=O)n2ncc(C(O)(c3ccccc3)c3ccccc3)n2)CC1`, the IC50 in test [3] is less than 30 nM; in [4], 17 nM; in [5], 30 nM.
In turn, `CCCCCCCCCC[C@@H]1C(=O)O[C@H]1CCCCS(=O)(=O)CCCN(C)C` yielded an IC50 in [6] of 19.6 nM. This counts as double-digit nanomolar.
In the case of `CN(C)CCOB(c1ccccc1)c1ccc(COCc2ccc(B(OCCN(C)C)c3ccccc3)cc2)cc1`, affinity in test [7] was put at a Ki of 730 nM.
`O=C(N1CCCCC1)n1ncc(C(O)(c2ccccc2)c2ccccc2)n1`: the IC50 was less than 30 nM in test [3], less than 30 nM in test [4] and 200 nM in test [5].
As to `CCCOc1oc(=O)c2cc(N)ccc2c1Cl`, the IC50 in test [8] was 1320 nM.
Compound `O=C(CN1CCN(C(=O)c2ccco2)CC1)Nc1cc(C(F)(F)F)ccc1Cl` returned a Ki in test [2] greater than 10000 nM.
Consider `CCCCCCCCCC[C@@H]1C(=O)O[C@H]1CCc1ccc(OC)c(OC)c1` [PALMOSTATIN B], for which, in [6], the IC50 came to 37.7 nM and the Ki is 34 nM. The compound also gave an IC50 in [9] of 5.4 nM.

The term Ki denotes a dissociation constant, usually derived from enzyme kinetics or from competition with a known ligand. The IC50 is the point on the concentration scale where inhibition reaches its midpoint. Read a low IC50 as greater potency in that assay.
